The values that follow come from ChEMBL document CHEMBL1151976, “Bioactive sulfated sesterterpene alkaloids and sesterterpene sulfates from the marine sponge Fasciospongia sp” (J Nat Prod, 2009).

≈ marks a conversion by molar mass, not a printed value. Calls of active or inactive are those of the source. The calls are words filed in the database; no cut-off is given here.

In experiment [1] the test system is MCF7. The experiment can be described thus: Cytotoxicity against human MCF7 cells at 20 ug/ml after 72 hrs by SRB assay. The format is functional, cell-based. The essentials: (§1)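 Single-concentration screen at 20 µg/mL. Cells seeded at 10^6 cells/mL in 96-well plates, sample added in 10% DMSO, incubated 72 h at 37 °C. Viability by sulforhodamine B staining, compared with a 0.5% DMSO-treated control.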

In experiment [2] the test system is LNCaP. The experiment can be described thus: Cytotoxicity against human LNCAP cells at 20 ug/ml after 72 hrs by SRB assay. The format is functional, cell-based. An outline of the steps: as §1
Experiment [3] has as its system Lu1. The experiment can be described thus: Cytotoxicity against human Lu1 cells at 20 ug/ml after 72 hrs by SRB assay. The format is functional, cell-based. The essentials: as §1
Experiment [4] deals with Streptomyces. In words: Antimicrobial activity against Streptomyces 85E assessed as inhibition of hyphae formation at 20 ug/disk after 30 hrs. It counts as functional. Conditions: read-out: IZ. An outline of the steps:
(§2)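 Streptomyces 85E mycelial fragments spread as a lawn on minimal medium ISP 4 agar. Compounds in MeOH loaded onto 7 mm filter disks, air-dried, placed on plates, incubated 30 °C for 30 h. Read-out: clear or bald (hyphae-free) zone diameter around the disk; >9 mm counted active. Surfactin positive control, MeOH negative control; run in duplicate.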

In experiment [5] the test system is Streptomyces. In words: Antimicrobial activity against Streptomyces 85E assessed as inhibition of hyphae formation at 10 ug/disk after 30 hrs. Conditions: read-out: IZ. It counts as functional. An outline of the steps: as §2
The subject of experiment [6] is Streptomyces. In words: Antimicrobial activity against Streptomyces 85E assessed as inhibition of hyphae formation at 5 ug/disk after 30 hrs. It counts as functional. The conditions noted are these: for zone of inhibition at 5 µg/disc: read-out: IZ. An outline of the steps: as §2
The subject of experiment [7] is Streptomyces. In words: Antimicrobial activity against Streptomyces 85E assessed as inhibition of hyphae formation at 2.5 ug/disk after 30 hrs. The format is functional. The essentials:
as §2

Experiment [8] relates to MCF7. In words: Cytotoxicity against human MCF7 cells after 72 hrs by SRB assay. Conditions: MCF7, 72 h. It counts as functional, cell-based. The essentials: (§3)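 Cells seeded at 10^6 cells/mL in 96-well plates. Six serial dilutions of sample in 10% DMSO added in triplicate. Incubated 72 h at 37 °C; viability measured by sulforhodamine B staining. IC50 is the concentration giving 50% growth inhibition relative to 0.5% DMSO-treated control, averaged over two independent experiments.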

Experiment [9] concerns LNCaP. The experiment can be described thus: Cytotoxicity against human LNCAP cells after 72 hrs by SRB assay. The format is functional, cell-based. An outline of the steps: as §3
Experiment [10] has as its system Lu1. The experiment can be described thus: Cytotoxicity against human Lu1 cells after 72 hrs by SRB assay. Conditions: Lu1, 72 h. It counts as functional, cell-based. The essentials:
as §3

The test system of another experiment is HeLa. The experiment can be described thus: Cytotoxicity against human HeLa cells after 72 hrs by SRB assay. It counts as functional, cell-based.

Regarding `C[C@H]1CC[C@H]2C(=CCCC2(C)C)[C@@]1(C)CCC(CCCC1=CC(=O)OC1O)COS(=O)(=O)O` (stereo not given in full), the Activity result in the experiment on MCF7 [1], in the experiment with LNCaP [2] and with Lu1 [3] was “Not toxic” in each case. Besides, in the experiment on Streptomyces [4], the zone of inhibition at 20 µg/disc worked out at 19 mm. The zone of inhibition at 10 µg/disc with Streptomyces [5] is 13 mm. In addition, the “inhibition zone (IZ)” value in the experiment with Streptomyces [6] and in the experiment with Streptomyces [7] was “inactive” throughout.

With `C[C@H]1CC[C@H]2C(=CCCC2(C)C)[C@@]1(C)CCC(CCCC1=CC(=O)N(CCc2c[nH]cn2)C1=O)COS(=O)(=O)O` (stereo not given in full) [19-OXOFASCIOSPONGINE A], the values for the IC50 in the experiment with MCF7 [8], in the experiment with LNCaP [9] and in the experiment on Lu1 [10] were 13.4 µM, 21.8 µM and 5 µM, respectively. Besides, the zone of inhibition at 20 µg/disc in the experiment on Streptomyces [4] came to 25 mm. In addition, the zone of inhibition at 10 µg/disc with Streptomyces [5] was 20 mm. Further, the zone of inhibition at 5 µg/disc in the experiment with Streptomyces [6] came out at 16 mm. In addition, the zone of inhibition at 2.5 µg/disc with Streptomyces [7] (read-out: IZ) amounted to 14 mm.

With `C[C@H]1CC[C@H]2C(=CCCC2(C)C)[C@@]1(C)CCC(CCCC1=CCN(CCc2c[nH]cn2)C1=O)COS(=O)(=O)O` (stereo not given in full) [FASCIOSPONGINE A], the Activity entry in the experiment with MCF7 [1], with LNCaP [2] and in the experiment on Lu1 [3] was “Not toxic” throughout. Moreover, in the experiment with Streptomyces [4], the zone of inhibition at 20 µg/disc came to 18 mm. The zone of inhibition at 10 µg/disc in the experiment with Streptomyces [5] came out at 16 mm. Besides, the zone of inhibition at 5 µg/disc in the experiment on Streptomyces [6] was found to be 14 mm. The “inhibition zone (IZ)” value in the experiment on Streptomyces [7] is “inactive”.

`C[C@H]1CC[C@H]2C(=CCCC2(C)C)[C@@]1(C)CCC(CCCC1=CC(=O)N(CCc2c[nH]cn2)C1)COS(=O)(=O)O` (stereo not given in full) [FASCIOSPONGINE B]: the Activity result with MCF7 [1], with LNCaP [2] and with Lu1 [3] was “Not toxic” each time. The zone of inhibition at 20 µg/disc in the experiment with Streptomyces [4] is 19 mm. Further, the zone of inhibition at 10 µg/disc in the experiment with Streptomyces [5] stood at 17 mm. In the experiment on Streptomyces [6], the zone of inhibition at 5 µg/disc is 15 mm. In addition, in the experiment on Streptomyces [7], the “inhibition zone (IZ)” value was “inactive”.

Take `C[C@H]1CC[C@H]2C(=CCCC2(C)C)[C@@]1(C)CCC(CCCC1=CCN(CCCCNC(=N)N)C1=O)COS(=O)(=O)O` (stereo not given in full) [FASCIOSPONGINE C]: the Activity entry in the experiment with MCF7 [1], with LNCaP [2] and in the experiment on Lu1 [3] was “Not toxic” in each case. Further, in the experiment with Streptomyces [4], the zone of inhibition at 20 µg/disc was found to be 14 mm. The zone of inhibition at 10 µg/disc in the experiment on Streptomyces [5] came out at 13 mm. Besides, the “inhibition zone (IZ)” value in the experiment with Streptomyces [6] and in the experiment with Streptomyces [7] was “inactive” in each case.

For `C[C@H]1CC[C@H]2C(=CCCC2(C)C)[C@@]1(C)CCC(CCCc1ccoc1)COS(=O)(=O)O` (stereo not given in full) [HALISULFATE 7], the Activity entry with MCF7 [1], in the experiment on LNCaP [2] and in the experiment on Lu1 [3] was “Not toxic” each time. In the experiment on HeLa, this compound came in with an IC50 of 16 µg/mL (≈ 35.3 µM). The zone of inhibition at 20 µg/disc in the experiment with Streptomyces [4] was 18 mm. In addition, in the experiment with Streptomyces [5], the zone of inhibition at 10 µg/disc is 15 mm. In addition, the “inhibition zone (IZ)” value in the experiment with Streptomyces [6] and with Streptomyces [7] was “inactive” throughout.

Take `C[C@H]1CC[C@H]2C(=CCCC2(C)C)[C@@]1(C)CCC(CCCC1=CC(=O)OC1)COS(=O)(=O)O` (stereo not given in full) [HALISULFATE 9]: the Activity entry in the experiment with MCF7 [1], in the experiment on LNCaP [2] and in the experiment with Lu1 [3] was “Not toxic” in each case. Moreover, the zone of inhibition at 20 µg/disc in the experiment on Streptomyces [4] was found to be 16 mm. Further, the zone of inhibition at 10 µg/disc with Streptomyces [5] turned out to be 14 mm. Also, the “inhibition zone (IZ)” value with Streptomyces [6] and in the experiment with Streptomyces [7] was “inactive” throughout.
